pIC50, pKi: −log10 of the molar value. The source made the active and inactive calls. The calls are words filed in the database; no cut-off is given here.
Columns and labels:
[1] = target: T1, Cystine/glutamate transporter (Homo sapiens) (UniProt Q9UPY5); experiment: Inhibition of amino acid transport system xc- in human SNB19 cells assessed as [3H]L-glutamate uptake at 250 uM by liquid scintillation counting; format: cell-based; set-up: scale not given: the % may be the effect or the level left; conditions: SNB-19
T1 sequence (whole entry): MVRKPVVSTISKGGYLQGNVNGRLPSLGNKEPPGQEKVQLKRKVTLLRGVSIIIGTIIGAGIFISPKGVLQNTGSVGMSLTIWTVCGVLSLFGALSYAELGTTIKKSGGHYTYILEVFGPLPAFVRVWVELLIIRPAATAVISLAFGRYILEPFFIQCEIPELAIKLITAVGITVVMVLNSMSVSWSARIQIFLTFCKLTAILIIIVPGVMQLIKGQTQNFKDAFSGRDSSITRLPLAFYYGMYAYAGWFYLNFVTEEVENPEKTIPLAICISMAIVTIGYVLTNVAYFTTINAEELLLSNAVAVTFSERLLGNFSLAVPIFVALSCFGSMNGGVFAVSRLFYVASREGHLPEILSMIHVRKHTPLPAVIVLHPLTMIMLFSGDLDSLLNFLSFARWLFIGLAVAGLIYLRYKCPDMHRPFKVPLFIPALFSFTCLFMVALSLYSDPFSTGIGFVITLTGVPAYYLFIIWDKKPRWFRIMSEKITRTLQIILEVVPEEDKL
How it was run: (§1)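 Confluent SNB-19 glioma monolayers were refed 2 h before assay, then preincubated 5 min at 30 °C in Na+-free HEPES-buffered Hank's (choline Cl, pH 7.4). Test agent was added together with L-[3H]-glutamate plus unlabeled L-Glu (10–500 μM final). After 5 min at 30 °C, ice-cold washes stopped uptake. Cells were lysed in 0.4 M NaOH and counted by LSC. Results are % of control uptake.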

[2] = target: T1, Cystine/glutamate transporter (Homo sapiens); experiment: Inhibition of amino acid transport system xc- in human SNB19 cells assessed as [3H]L-glutamate uptake at 500 uM by liquid scintillation counting; format: cell-based; set-up: scale not given: the % may be the effect or the level left; conditions: SNB-19; how it was run: as §1
[3] = target: T1, Cystine/glutamate transporter (Homo sapiens); experiment: Inhibition of [3H]L-glutamate uptake at amino acid transport system xc- in human SNB19 cells at 500 uM by liquid scintillation counting; format: cell-based; conditions: SNB-19; how it was run: as §1
[4] = target: T2, Cystine/glutamate transporter (Homo sapiens, UniProt Q9UPY5); experiment: Competitive inhibition of [3H]L-glutamate uptake at amino acid transport system xc- in human SNB19 cells by liquid scintillation counting; format: cell-based, SNB-19
T2 sequence (Q9UPY5 whole entry): T1 sequence (whole entry)
How it was run: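 SNB-19 glioma monolayers were assayed in Na+-free choline-HEPES Hank's buffer, pH 7.4, at 30 °C. L-[3H]-glutamate with L-Glu (10–500 μM final) and inhibitor were added simultaneously for 5 min. Radioactivity in NaOH lysates was counted by LSC. Ki came from a replot of Km,app values, or from IC50 inhibition curves using the Cheng-Prusoff equation.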

[5] = target: T1, Cystine/glutamate transporter (Homo sapiens); experiment: Activity at amino acid transport system xc- in human SNB19 cells assessed as induction of L-glutamate efflux at 500 uM by fluorometric assay; format: cell-based; conditions: SNB-19
How it was run: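 Paired SNB-19 coverslips were rinsed 10 min in Na+-free HBHS, then placed in a stirred cuvette (2 ml HBHS, 30 °C). NADP+ (1 mM) was added at 0 s and glutamate dehydrogenase (33 U) at 60 s, then the test substrate. L-Glu efflux was followed in real time as NADPH fluorescence. Triton X-100 (0.5%) gave total cellular L-Glu. Efflux was quantified from a cell-free standard curve.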

[6] = target: T2, Cystine/glutamate transporter; experiment: Inhibition of amino acid transport system xc- in human SNB19 cells assessed as [3H]L-glutamate uptake by liquid scintillation counting; format: cell-based, SNB-19
[7] = tested on: LRM55; experiment: Inhibition of amino acid transport system xc- in rat LRM55 cells assessed as [3H]L-glutamate uptake at 500 uM by liquid scintillation counting; format: cell-based; set-up: scale not given: the % may be the effect or the level left
[8] = target: T1, Cystine/glutamate transporter (Homo sapiens); conditions: SNB-19, 500 uM

Compound | Activity [1] | Activity [2] | other results
Cc1onc(C(=O)O)c1C[C@H](N)C(=O)O | 98% |  | 
C/C(=N\NC(N)=O)c1c(C(=O)O)noc1C | 91% |  | 
CCOC(=O)c1noc(C)c1/C(C)=N/NS(=O)(=O)c1ccccc1 | 96% |  | 
Cc1onc(C(=O)O)c1CC(N)C(=O)O (racemic) | 101% |  | 
C/C(=N\Nc1ccccc1)c1c(C(=O)O)noc1C |  | 56% | inhibition [3]: 44%
COC(C)c1onc(C(=O)O)c1C[C@H](N)C(=O)O (mixture of isomers) | 115% |  | 
COCc1onc(C(=O)O)c1C[C@H](N)C(=O)O | 98% |  | 
N[C@@H](Cc1c(C(=O)O)noc1CCc1cccc2ccccc12)C(=O)O | 47% |  | pKi [4]: 3.93; Activity [5]: inactive
C/C(=N\Nc1ccc([N+](=O)[O-])cc1[N+](=O)[O-])c1c(C(=O)O)noc1C | 73% | 45% | pKi [4]: 3.83; pIC50 [6]: 3.54; Activity [5]: inactive
Cc1ccc(-n2nc(C)c3c(C)onc3c2=O)cc1 |  | 94% | 
C/C(=N\Nc1ccc([N+](=O)[O-])cc1[N+](=O)[O-])c1c(C(=O)O)noc1CCc1ccc2ccccc2c1 |  | 45% | pKi [4]: 3.95; pIC50 [6]: 3.65; Activity [5]: inactive
Cc1nn(-c2cc(C(F)(F)F)cc(C(F)(F)F)c2)c(=O)c2noc(C)c12 |  | 82% | inhibition [3]: 18%
Cc1nn(-c2cccc([N+](=O)[O-])c2)c(=O)c2noc(C)c12 |  | 96% | 
COc1ccc(-n2nc(C)c3c(C)onc3c2=O)cc1 |  | 92% | 
Cc1nn(-c2ccc(F)cc2)c(=O)c2noc(C)c12 |  | 86% | 
Cc1nn(-c2ccc([N+](=O)[O-])cc2)c(=O)c2noc(C)c12 |  | 85% | inhibition [3]: 15%
Cc1nn(-c2ccccc2)c(=O)c2noc(C)c12 |  | 74% | inhibition [3]: 26%

Compound | Activity [1] | Activity [2] | other results
CCOC(=O)c1noc(C)c1/C(C)=N/NC(N)=O | 103% |  | 
C/C(=N\Nc1cc(C(F)(F)F)cc(C(F)(F)F)c1)c1c(C(=O)O)noc1C |  | 14% | inhibition [3]: 86%; pKi [4]: 4.19; pIC50 [6]: 3.89; Activity [5]: inactive
C/C(=N\Nc1ccc([N+](=O)[O-])cc1)c1c(C(=O)O)noc1C |  | 22% | inhibition [3]: 78%; pKi [4]: 4.22; pIC50 [6]: 3.90; Activity [5]: inactive
CCc1onc(C(=O)O)c1C[C@H](N)C(=O)O | 92% |  | 
Cc1onc(C(=O)O)c1CC(N)P(=O)(O)O (racemic) | 107% |  | 
Cc1nn(-c2cc(Cl)cc(Cl)c2)c(=O)c2noc(C)c12 |  | 89% | 
Cc1nn(-c2ccc(C(F)(F)F)cc2)c(=O)c2noc(C)c12 |  | 99% | 
Cc1nn(-c2ccc(F)cc2F)c(=O)c2noc(C)c12 |  | 95% | 
C/C(=N\Nc1ccccc1[N+](=O)[O-])c1c(C(=O)O)noc1C |  | 97% | 
C/C(=N\NS(=O)(=O)c1ccccc1)c1c(C(=O)O)noc1C | 101% |  | 
Cc1onc(O)c1C[C@H](N)C(=O)O |  |  | Activity [7]: 95%
N[C@@H](Cc1c(C(=O)O)noc1CCc1ccccc1)C(=O)O | 70% |  | 
C/C(=N\Nc1ccc([N+](=O)[O-])cc1[N+](=O)[O-])c1c(C(=O)O)noc1COCc1ccc2ccccc2c1 |  | 95% | 
N[C@@H](Cc1c(C(=O)O)noc1COCc1ccccc1)C(=O)O (racemic) | 70% |  | 
C/C(=N\NC(=O)Nc1ccccc1)c1c(C(=O)O)noc1C | 76% |  | 
N[C@@H](Cc1c(C(=O)O)noc1CCc1ccc2ccccc2c1)C(=O)O | 37% |  | pKi [4]: 4.28; Activity [5]: inactive; inhibition [8]: Active

— ChEMBL document CHEMBL1157680, “Isoxazole analogues bind the system xc- transporter: structure-activity relationship and pharmacophore model” (Bioorg Med Chem, 2010)
